Laboratory results reported in ChEMBL document CHEMBL1123984, “Stereochemical aspects of phenylethanolamine analogues as substrates of phenylethanolamine N-methyltransferase” (J Med Chem, 1988).

T1: Phenylethanolamine N-methyltransferase (Bos taurus, UniProt P10938)
T1 sequence (P10938 whole entry): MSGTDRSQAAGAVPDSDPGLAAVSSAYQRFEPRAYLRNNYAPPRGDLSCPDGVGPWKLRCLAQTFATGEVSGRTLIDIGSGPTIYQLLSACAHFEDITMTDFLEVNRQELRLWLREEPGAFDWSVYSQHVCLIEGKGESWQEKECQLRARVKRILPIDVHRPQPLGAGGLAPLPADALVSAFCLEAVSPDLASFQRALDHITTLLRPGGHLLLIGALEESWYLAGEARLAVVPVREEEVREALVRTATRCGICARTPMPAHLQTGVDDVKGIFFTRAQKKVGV


How the values were obtained:
[1] = target: T1, Phenylethanolamine N-methyltransferase; experiment: (§1) In vitro binding affinity of compound towards bovine adrenal phenylethanolamine N-methyl-transferase (PNMT)
In short: (§2)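 Bovine adrenal PNMT, purified through the isoelectric precipitation step, tested in a radiochemical methylation assay with isoamyl alcohol/toluene extraction. For substrates, Km came from at least five concentrations of the variable substrate. For inhibitors, Ki came from at least three inhibitor concentrations, with phenylethanolamine as the variable substrate.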

[2] = Vmax of compound was determined; assay type: ADME
In short: (§3)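 Substrate kinetics used bovine adrenal PNMT, purified through the isoelectric precipitation step, in a radiochemical methylation assay with isoamyl alcohol/toluene extraction. At least five concentrations of the variable substrate gave Km and Vmax. Vmax is in nmol product per mg protein per min, and the ratio is 100 × Vmax/Km.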

[3] = Ratio expressed as 100x Vmax/Km; assay type: ADME; in short: as §3
[4] = substrate: C[C@H](N)[C@H](O)c1ccccc1; experiment: as §1; in short: as §2
[5] = substrate: N[C@H]1CCc2ccccc2[C@H]1O; experiment: as §1; in short: as §2

| Molecule | Ki [1] [µM] | Vmax [2] [nM/mg/min] | Ratio [3] | further results |
| --- | --- | --- | --- | --- |
| C[C@@H](N)[C@H](O)c1ccccc1 | 2440 |  |  |  |
| N[C@@H]1CCc2ccccc2[C@@H]1O | 293 |  |  |  |
| C[C@H](N)[C@@H](O)c1ccccc1 [CATHINE] | 3700 |  |  |  |
| C[C@H](N)[C@H](O)c1ccccc1 [(1R,2S)-PHENYLPROPANOLAMINE] |  | 0.22 | 0.017 |  |
| N[C@H]1CCc2ccccc2[C@H]1O |  | 0.16 | 3.6 |  |
| N[C@H]1CCc2ccccc2[C@@H]1O | 4.6 |  |  |  |
| N[C@H]1CCc2ccccc2C1 | 4.1 |  |  |  |
| N[C@@H]1CCc2ccccc2C1O (single isomer, unassigned) |  | 0.12 | 0.062 |  |
| NC[C@H](O)c1ccccc1 |  | 4.85 | 1.7 |  |
| NC[C@@H](O)c1ccccc1 |  | 0.92 | 0.96 |  |
| N[C@@H]1CCc2ccccc2C1 | 10 |  |  |  |
| N[C@@H]1CCc2ccccc2[C@@H]1O (racemic) |  | 0.15 |  |  |
| C[C@@H](N)[C@@H](O)c1ccccc1 [(1S,2R)-PHENYLPROPANOLAMINE] | 2980 |  |  |  |
| Phenylethanolamine N-methyltransferase (Bos taurus), P10938 (protein) MSGTDRSQAAGAVPDSDPGLAAVSSAYQRFEPRAYLRNNYAPPRGDLSCPDGVGPWKLRCLAQTFATGEVSGRTLIDIGSGPTIYQLLSACAHFEDITMTDFLEVNRQELRLWLREEPGAFDWSVYSQHVCLIEGKGESWQEKECQLRARVKRILPIDVHRPQPLGAGGLAPLPADALVSAFCLEAVSPDLASFQRALDHITTLLRPGGHLLLIGALEESWYLAGEARLAVVPVREEEVREALVRTATRCGICARTPMPAHLQTGVDDVKGIFFTRAQKKVGV |  |  |  | Km [4]: 1310 µM; Km [5]: 4.5 µM |
